Here are results for three compounds from ChEMBL document CHEMBL1142488, “Synthesis of N-substituted 5-[2-(N-alkylamino)ethyl]dibenzo[c,h][1,6]naphthyridines as novel topoisomerase I-targeting antitumor agents” (Bioorg Med Chem, 2008).

Structures are written as SMILES.

Assay [1] is described as follows: Cytotoxicity against camptothecin-resistant and TOP1 deficient mouse P388/CPT45 cells after MTT assay. The following applies: P388CPT45. In kind it is functional, cell-based. In short, it runs like this: (§1)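 Suspension cultures at 37 °C, 5% CO2, in RPMI with 10% heat-inactivated FBS, 2 mM L-glutamine, penicillin and streptomycin. Continuous 4-day exposure to a range of drug concentrations, then MTT read-out to give IC50. Drug-free control included. At least two runs, six replicate wells each.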
Background: Tetrazolium dyes change colour on reduction, which living cells bring about.

Assay [2] addresses T1, DNA topoisomerase 1 (Homo sapiens) (UniProt P11387).
T1 sequence (whole entry): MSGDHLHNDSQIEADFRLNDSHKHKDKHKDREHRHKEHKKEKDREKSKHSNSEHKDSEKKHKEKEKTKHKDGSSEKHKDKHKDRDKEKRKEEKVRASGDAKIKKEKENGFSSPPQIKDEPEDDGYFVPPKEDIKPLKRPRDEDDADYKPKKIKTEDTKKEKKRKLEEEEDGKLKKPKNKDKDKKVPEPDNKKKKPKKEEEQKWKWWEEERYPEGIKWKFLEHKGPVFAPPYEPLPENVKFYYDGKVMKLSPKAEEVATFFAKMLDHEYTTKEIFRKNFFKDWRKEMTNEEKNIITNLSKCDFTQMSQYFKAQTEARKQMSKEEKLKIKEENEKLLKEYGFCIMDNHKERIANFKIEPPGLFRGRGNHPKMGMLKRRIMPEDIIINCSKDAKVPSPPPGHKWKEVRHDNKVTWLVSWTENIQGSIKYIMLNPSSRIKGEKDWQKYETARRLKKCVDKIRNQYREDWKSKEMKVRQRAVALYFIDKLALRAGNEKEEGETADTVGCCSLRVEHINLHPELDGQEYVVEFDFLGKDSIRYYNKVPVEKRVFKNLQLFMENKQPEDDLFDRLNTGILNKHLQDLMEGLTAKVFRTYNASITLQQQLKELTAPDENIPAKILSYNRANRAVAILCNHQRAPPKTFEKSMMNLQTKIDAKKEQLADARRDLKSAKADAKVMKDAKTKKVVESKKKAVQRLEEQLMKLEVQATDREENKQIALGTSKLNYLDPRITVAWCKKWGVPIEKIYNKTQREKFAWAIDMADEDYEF
Put plainly: Inhibition of human topoisomerase 1 mediated DNA cleavage assessed as effective drug concentration causing 10% YepG plasmid cleavage relative to camptothecin. Conditions: in the assay text read “relative to topotecan” for “relative to camptothecin”. In short, it runs like this:
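Stopped with SDS and proteinase K, 1 h at 37 °C. Alkali-denatured with NaOH/EDTA/sucrose/bromophenol blue, then run on neutral agarose gel.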

Assay [3] deals with MDA-MB-435 (human). The assay is described as follows: Antitumor activity against human MDA-MB-435 cells xenografted in NCR/NU NU mouse assessed as tumor volume measured on day 42 initially dosed at 5 mg/kg, ip qd x 5/week for 1 week and was gradually increased to 7 mg/kg x 5/week schedule.
The subject of assay [4] is MDA-MB-435 (human). Put plainly: Antitumor activity against human MDA-MB-435 cells xenografted in NCR/NU NU mouse assessed as tumor volume measured on day 21 initially dosed at 5 mg/kg, ip qd x 5/week for 1 week and was gradually increased to 7 mg/kg x 5/week schedule.
Assay [5] in a line: Cytotoxicity against camptothecin-resistant human CPT-K5 cells after MTT assay. It counts as functional, cell-based. In short, it runs like this: as §1
The test system of assay [6] is MDA-MB-435 (human). Put plainly: Antitumor activity against human MDA-MB-435 cells xenografted in NCR/NU NU mouse assessed as tumor volume measured on day 7 initially dosed at 5 mg/kg, ip qd x 5/week for 1 week and was gradually increased to 7 mg/kg x 5/week schedule.
Assay [7] concerns MDA-MB-435 (human). The assay is described as follows: Antitumor activity against human MDA-MB-435 cells xenografted in NCR/NU NU mouse assessed as tumor volume measured on day 28 initially dosed at 5 mg/kg, ip qd x 5/week for 1 week and was gradually increased to 7 mg/kg x 5/week schedule. (A xenograft is tissue or cells of one species grown in another, often human tumour cells in immunodeficient mice.)

Assay [8] concerns MDA-MB-435 (human). The assay is described as follows: Antitumor activity against human MDA-MB-435 cells xenografted in NCR/NU NU mouse assessed as tumor volume measured on day 14 initially dosed at 5 mg/kg, ip qd x 5/week for 1 week and was gradually increased to 7 mg/kg x 5/week schedule.
Assay [9] is described as follows: Cytotoxicity against multidrug resistant human KBH5.0 cells overexpressing BCRP after MTT assay. It counts as functional, cell-based. The following applies: KBH5.0 cell. In short, it runs like this: (§2)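 IC50 after continuous 4-day exposure to varying drug concentrations, with MTT read at the end of day 4. A drug-free control was included. At least two runs, each in six replicate wells.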

For another assay, the system named is P388. The assay is described as follows: Cytotoxicity against mouse P388 cells after MTT assay. It counts as functional, cell-based. In short, it runs like this:
as §1

Assay [10] can be described thus: Cytotoxicity against human RPMI8402 cells after MTT assay. In kind it is functional, cell-based. The following applies: RPMI 8402. In short, it runs like this: as §1
Assay [11] concerns MDA-MB-435 (human). Put plainly: Antitumor activity against human MDA-MB-435 cells xenografted in NCR/NU NU mouse assessed as tumor volume measured on day 49 initially dosed at 5 mg/kg, ip qd x 5/week for 1 week and was gradually increased to 7 mg/kg x 5/week schedule.
Assay [12] is described as follows: Cytotoxicity against multidrug resistant human KBV-1 cells overexpressing MDR1 after MTT assay. In kind it is functional, cell-based. Conditions: KB-V1. In short, it runs like this:
as §2

Assay [13] has as its system MDA-MB-435 (human). Put plainly: Antitumor activity against human MDA-MB-435 cells xenografted in NCR/NU NU mouse assessed as tumor volume measured on day 35 initially dosed at 5 mg/kg, ip qd x 5/week for 1 week and was gradually increased to 7 mg/kg x 5/week schedule.
The subject of assay [14] is MDA-MB-435 (human). The assay is described as follows: Antitumor activity against human MDA-MB-435 cells xenografted in NCR/NU NU mouse assessed as tumor volume measured on day 28 initially dosed at 5 mg/kg, ip qd x 5/week for 1 week and dose schedule adjusted to achieve total dose of 301 mg/kg.
In assay [15] the test system is MDA-MB-435 (human). Put plainly: Antitumor activity against human MDA-MB-435 cells xenografted in NCR/NU NU mouse assessed as tumor volume measured on day 42 initially dosed at 5 mg/kg, ip qd x 5/week for 1 week and dose schedule adjusted to achieve total dose of 301 mg/kg.
Assay [16] deals with MDA-MB-435 (human). Put plainly: Antitumor activity against human MDA-MB-435 cells xenografted in NCR/NU NU mouse assessed as tumor volume measured on day 14 initially dosed at 5 mg/kg, ip qd x 5/week for 1 week and dose schedule adjusted to achieve total dose of 301 mg/kg.
In assay [17] the test system is MDA-MB-435 (human). Put plainly: Antitumor activity against human MDA-MB-435 cells xenografted in NCR/NU NU mouse assessed as tumor volume measured on day 7 initially dosed at 5 mg/kg, ip qd x 5/week for 1 week and dose schedule adjusted to achieve total dose of 301 mg/kg.
For assay [18], the system named is MDA-MB-435 (human). Put plainly: Antitumor activity against human MDA-MB-435 cells xenografted in NCR/NU NU mouse assessed as tumor volume measured on day 35 initially dosed at 5 mg/kg, ip qd x 5/week for 1 week and dose schedule adjusted to achieve total dose of 301 mg/kg.
Assay [19] concerns MDA-MB-435 (human). The assay is described as follows: Antitumor activity against human MDA-MB-435 cells xenografted in NCR/NU NU mouse assessed as tumor volume measured on day 21 initially dosed at 5 mg/kg, ip qd x 5/week for 1 week and dose schedule adjusted to achieve total dose of 301 mg/kg.
The test system of assay [20] is MDA-MB-435 (human). The assay is described as follows: Antitumor activity against human MDA-MB-435 cells xenografted in NCR/NU NU mouse assessed as tumor volume measured on day 49 initially dosed at 5 mg/kg, ip qd x 5/week for 1 week and dose schedule adjusted to achieve total dose of 301 mg/kg.
Assay [21] is described as follows: Cytotoxicity against human KB3-1 cells after MTT assay. Conditions: KB 3-1. It counts as functional, cell-based. In short, it runs like this: as §2
The test system of assay [22] is MDA-MB-435 (human). Put plainly: Antitumor activity against human MDA-MB-435 cells xenografted in NCR/NU NU mouse assessed as tumor volume measured on day 14 initially dosed at 5 mg/kg, ip qd x 5/week for 2 weeks and was gradually increased to 6 mg/kg x 5/week for 2 weeks and adjusted to 6 mg/kg qd x 3/week for 1 week schedule.
The subject of assay [23] is MDA-MB-435 (human). The assay is described as follows: Antitumor activity against human MDA-MB-435 cells xenografted in NCR/NU NU mouse assessed as tumor volume measured on day 28 initially dosed at 5 mg/kg, ip qd x 5/week for 2 weeks and was gradually increased to 6 mg/kg x 5/week for 2 weeks and adjusted to 6 mg/kg qd x 3/week for 1 week schedule.
The test system of assay [24] is MDA-MB-435 (human). Put plainly: Antitumor activity against human MDA-MB-435 cells xenografted in NCR/NU NU mouse assessed as tumor volume measured on day 21 initially dosed at 5 mg/kg, ip qd x 5/week for 2 weeks and was gradually increased to 6 mg/kg x 5/week for 2 weeks and adjusted to 6 mg/kg qd x 3/week for 1 week schedule.
For assay [25], the system named is MDA-MB-435 (human). Put plainly: Antitumor activity against human MDA-MB-435 cells xenografted in NCR/NU NU mouse assessed as tumor volume measured on day 7 initially dosed at 5 mg/kg, ip qd x 5/week for 2 weeks and was gradually increased to 6 mg/kg x 5/week for 2 weeks and adjusted to 6 mg/kg qd x 3/week for 1 week schedule.
Assay [26] deals with MDA-MB-435 (human). The assay is described as follows: Antitumor activity against human MDA-MB-435 cells xenografted in NCR/NU NU mouse assessed as tumor volume measured on day 49 initially dosed at 5 mg/kg, ip qd x 5/week for 2 weeks and was gradually increased to 6 mg/kg x 5/week for 2 weeks and adjusted to 6 mg/kg qd x 3/week for 1 week schedule.
The test system of assay [27] is MDA-MB-435 (human). The assay is described as follows: Antitumor activity against human MDA-MB-435 cells xenografted in NCR/NU NU mouse assessed as tumor volume measured on day 35 initially dosed at 5 mg/kg, ip qd x 5/week for 2 weeks and was gradually increased to 6 mg/kg x 5/week for 2 weeks and adjusted to 6 mg/kg qd x 3/week for 1 week schedule.
Assay [28] relates to MDA-MB-435 (human). The assay is described as follows: Antitumor activity against human MDA-MB-435 cells xenografted in NCR/NU NU mouse assessed as tumor volume measured on day 42 initially dosed at 5 mg/kg, ip qd x 5/week for 2 weeks and was gradually increased to 6 mg/kg x 5/week for 2 weeks and adjusted to 6 mg/kg qd x 3/week for 1 week schedule.

Take `C#CCN(C)CCn1c(=O)c2cc(OC)c(OC)cc2c2cnc3cc4c(cc3c21)OCO4`: the IC50 in [1] came out at 0.4 µM; in assay [5], 4.5 µM; in [9] it was 0.034 µM; with P388 it was 0.02 µM; in assay [10], 0.008 µM; in [12], 0.07 µM. The Activity in [2] was found to be 0.1; in the assay with MDA-MB-435 (human) [3], 358 mm3; in the assay on MDA-MB-435 (human) [4], 218 mm3; with MDA-MB-435 (human) [6], 144 mm3; in the assay on MDA-MB-435 (human) [7], 284 mm3; in the assay with MDA-MB-435 (human) [8], 167 mm3. Further, the Activity in the assay with MDA-MB-435 (human) [11] is listed as 433 mm3; with MDA-MB-435 (human) [13], 317 mm3.
On to `COc1cc2c(=O)n(CCN(C)CC(N)=O)c3c4cc5c(cc4ncc3c2cc1OC)OCO5`, for which the IC50 in assay [1] was 0.39 µM; in assay [5], 3.5 µM; in [9] it was 0.32 µM; with P388, 0.009 µM; in [10], 0.003 µM; in assay [21], 0.01 µM. Besides, the Activity was 0.3 in assay [2]; 319 mm3 in the assay with MDA-MB-435 (human) [14]; 434 mm3 in the assay on MDA-MB-435 (human) [15]; 178 mm3 in the assay on MDA-MB-435 (human) [16]; 147 mm3 with MDA-MB-435 (human) [17]; 344 mm3 with MDA-MB-435 (human) [18]. In addition, the Activity in the assay with MDA-MB-435 (human) [19] was found to be 230 mm3; in the assay with MDA-MB-435 (human) [20], 527 mm3.
Regarding `COc1cc2c(=O)n(CCN(CC#N)C(C)C)c3c4cc5c(cc4ncc3c2cc1OC)OCO5`, the Activity in the assay with MDA-MB-435 (human) [22] was 175 mm3; in assay [2], less than 0.2; in the assay with MDA-MB-435 (human) [23], 220 mm3; with MDA-MB-435 (human) [24], 213 mm3; in the assay with MDA-MB-435 (human) [25] it was 142 mm3; with MDA-MB-435 (human) [26], 314 mm3. Moreover, the results for the Activity in the assay with MDA-MB-435 (human) [27] and in the assay with MDA-MB-435 (human) [28] were 250 mm3 and 286 mm3, respectively. The IC50 in assay [1] turned out to be 0.06 µM; in assay [5], 1.3 µM; in assay [9], 0.009 µM; in the assay on P388, 0.002 µM; in assay [10], 0.002 µM; in assay [12] it was 0.043 µM. This compound yielded an IC50 in [21] of 0.006 µM.

The IC50 is the point on the concentration scale where inhibition reaches its midpoint. A high value points to lower potency.
